# Bioassay records from PubChem.
# A selection: hits, their analogues and other compounds. The true share with any hit is near 2.4%.
# 697 NFkB inh = lowers PMA/ionomycin-induced NF-kB signal in 697 B cells; inhibition, % at 4 µM; 697 B-cell NF-kB luciferase reporter, 16 h; 0.33% of 330,000 active; AID 435022; in the data active = inhibition above about 35%
# MPTP inh = blocks calcium-induced mitochondrial swelling. isolated mouse mitochondria, Ca2+ swelling absorbance, 30 min. inhibition, % at 10 µM. 1.4% of 360,000 active. AID 602449;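 active = inhibition of 50% or more, scaled per plate between neutral and stimulator controls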;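 also: 0% = DMSO wells given calcium and 100% = 1 mM EGTA wells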
# Jurkat NFkB inh = lowers PMA/ionomycin-induced NF-kB signal in Jurkat cells. PMA/ionomycin-induced NF-kB luciferase reporter, luminescence. inhibition, % at 4 µM. 0.53% of 330,000 active. AID 435003; in the data active = inhibition above about 50%
# NR2E3 ag-1 = NR2E3 (human) agonism | Q9Y5X4 | GST-NR2E3/biotin-RetCOR TR-FRET, 1536-well | inhibition of corepressor binding, % at 4.78 µM | 0.12% of 320,000 active | AID 2300;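 active = percent inhibition above the cutoff of mean plus 3 SD of all tested compounds, set per screening campaign, cut at about 20% in these data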;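 also: 0% = DMSO wells and 100% = biotin wells as full block of FRET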
# Target sequence (Q9Y5X4 whole entry, looked up): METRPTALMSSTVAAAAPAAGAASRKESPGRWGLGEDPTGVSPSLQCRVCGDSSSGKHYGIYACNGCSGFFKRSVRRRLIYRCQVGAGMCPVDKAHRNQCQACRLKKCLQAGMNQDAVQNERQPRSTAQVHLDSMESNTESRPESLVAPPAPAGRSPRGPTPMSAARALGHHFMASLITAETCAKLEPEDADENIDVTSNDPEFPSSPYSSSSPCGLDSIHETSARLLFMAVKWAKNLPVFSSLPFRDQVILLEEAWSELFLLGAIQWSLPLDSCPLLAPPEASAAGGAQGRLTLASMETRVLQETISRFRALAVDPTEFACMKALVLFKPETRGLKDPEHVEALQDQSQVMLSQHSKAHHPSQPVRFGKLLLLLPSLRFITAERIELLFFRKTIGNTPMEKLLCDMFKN
#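 System: GST-NR2E3 and biotin-RetCOR proteins; probe or stimulus: 7 nM biotin-RetCOR; doses: compound at 4.8 µM, single dose; schedule: Compound–protein incubation for 5 h at 4 °C; detection: time-resolved FRET; read-out: percent inhibition; controls: biotin wells as high control, 0.6% DMSO wells as low control; format: 1536-well plates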
# NR2E3 ag-2 = human photoreceptor-specific nuclear receptor agonism | CHO-S Gal4-NCOR/VP16-NR2E3 two-hybrid, luciferase | inhibition of corepressor binding, % at 3.98 µM | Q9Y5X4 | AID 602229 | 0.35% of 360,000 active;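 active = inhibition above the mean of all tested compounds plus 3 SD, cut at about 70% in these data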;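 also: 0% = DMSO with NR2E3 transfected cells and 100% = cells lacking NR2E3 construct; higher means lower luciferase signal from less NR2E3 corepressor binding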
# aDG glyco act = increases alpha dystroglycan glycosylation | Pro5-aDG cells, alpha-DG glycosylation AlphaScreen (IIH6); 0% Pro5, 100% B10-LARGE cell signal | activation, % at 10 µM | 0.22% of 360,000 active | AID 624168;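 active = activation of at least 8% versus controls, or a plate z-score of at least 8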;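 also: Pro5 are CHO cells carrying HIG-tagged alpha-DG that lacks glycosylation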
# Rh123 counter = membrane potential counter-screen of mitochondrial pore inhibitors. shares compounds with MPTP inh. isolated mitochondria, Rhodamine 123 fluorescence. inhibition, % at 10 µM. 78% of 5,000 active. AID 624504; in the data active = inhibition above about 22%;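 also: 0% = DMSO vehicle and 100% = positive control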
# MPTP swell DR = MPTP inhibition, dose response swelling confirmation; AID 651561; isolated mitochondria swelling, absorbance; IC50, µM; 58% of 780 active; shares compounds with MPTP inh; in the data active = IC50 below about 20 µM
# MPTP cs DR = counter-screen for mitochondrial permeability transition pore inhibitors, dose response | shares compounds with MPTP inh | isolated mitochondria counterscreen, fluorescence read-out | IC50, µM | 49% of 780 active | AID 651564; in the data active = IC50 below about 80 µM
# An asterisk follows results filed as active; x = not tested or not shown.
SMILES,697 NFkB inh,MPTP inh,Jurkat NFkB inh,NR2E3 ag-1,NR2E3 ag-2,aDG glyco act,Rh123 counter,others
COc1ccc(N2CCN(C(=S)NC(=O)c3cccs3)CC2)c([N+](=O)[O-])c1,12,10,-6,-1,1,0,x,
Cc1cc(C)cc(Nc2ccc([N+](=O)[O-])nc2[N+](=O)[O-])c1,29,1,9,4,-10,0,x,
CC(C)(C)c1ccc(C(=O)NC(=S)NNC(=O)c2cccs2)cc1,x,92*,x,-2,-79,1,29*,
CN1C(C(=O)Nc2ccc(OC(F)(F)F)cc2)=CC(c2ccc3c(c2)OCO3)=NS1(=O)=O,2,90*,13,-2,4,0,78*,
C=CCN1C(=O)C(=O)N(CC(=O)c2ccc3c(c2)CCCC3)C1=O,16,0,-7,0,-7,0,x,
N#C/C(=C(/O)CCl)c1nc2c(s1)CCc1ccccc1-2,-10,55*,-5,-3,-52,0,78*,
Cc1ccccc1N(CC(=O)NCCSCc1ccccc1)S(C)(=O)=O,7,0,17,-1,7,0,x,
COc1ccc(N(C)S(=O)(=O)c2cccc(C(=O)Nc3ccc(-n4cnnn4)cc3)c2)cc1,23,3,0,-1,9,0,x,
Cc1ccc(NS(=O)(=O)c2ccc(-n3cccn3)cc2)c(C)c1,-57,2,-15,1,23,1,x,
C/C(=N/Nc1ccc([N+](=O)[O-])cc1)c1ccc(C)cc1C,-9,65*,-32,5,-79,0,60*,
CCCCCC/C=C/c1ccc([C@H]2[C@H]3C=CC[C@@H](C)[C@@H]3C(=O)N2Cc2ccccc2)c(F)c1,14,0,9,1,6,0,x,
O=C(c1cc(-c2ccccc2)nc2ccccc12)N1CCOCC1,-9,-2,6,2,-10,0,x,
COc1ccc(C(=O)NCCNC(=O)c2ccc(OC)cc2)cc1,3,2,6,0,-3,0,x,
CCN(CC)CCNC(=O)c1ccc(NC(=O)C2CC(=O)N(CCc3ccc(OC)c(OC)c3)C2)cc1 (stereo unspecified),18,-2,-2,3,-42,0,x,
Cc1ccc(S(=O)(=O)N2C[C@H]3C(=O)C[C@@H](c4ccccc4)N(S(=O)(=O)c4cccc(C)c4)[C@H]3C[C@H]2c2ccccc2)cc1,x,1,x,x,-10,0,x,
O=C(O)c1ccccc1C(=O)c1ccc(N2CCCC2)c([N+](=O)[O-])c1,0,0,4,2,-36,0,x,
Cc1nn(C)c(Sc2ccccc2N)c1[N+](=O)[O-],-32,3,-37,-1,-24,1,x,
Cc1ccc(-c2csc(NC(=O)CSc3nc(C)cs3)n2)cc1,-47,70*,-33,2,-37,0,56*,
C/C(=N\OCc1nc2ccccc2c(=O)n1/N=C/c1cc([N+](=O)[O-])ccc1O)c1ccccc1,-25,74*,-15,1,-36,0,51*,
N#Cc1cccc(NC(=O)COC(=O)c2cc(S(=O)(=O)Nc3ccccc3Cl)ccc2O)c1,1,58*,6,x,18,0,86*,
Cn1c(SCc2cccnc2)nc2c(c1=O)SCC2,22,0,1,2,24,0,x,
CCOC(=O)NC(=O)/C(C#N)=C\NNc1ncc(C(F)(F)F)cc1Cl,-14,-1,1,-3,1,0,x,
CCCCn1c(/C=N/Nc2nc3ccccc3[nH]2)nc2ccccc21,-59,100*,-41,2,-54,0,84*,
Fc1ccc(CN2CCN3CCCC3C2C2CCCCC2)cc1F (stereo unspecified),5,56*,0,1,-14,0,-12,MPTP swell DR=16*;MPTP cs DR=>80
O=C(NC(Cc1ccccc1)c1nc2ccccc2[nH]1)c1cccc([N+](=O)[O-])c1 (stereo unspecified),8,65*,-4,0,-13,0,65*,
SMILES,697 NFkB inh,MPTP inh,Jurkat NFkB inh,NR2E3 ag-1,NR2E3 ag-2,aDG glyco act,Rh123 counter,others
Cc1cc(C)cc(Oc2ccc(NC(=O)C3CC=CCC3C(=O)O)cc2)c1 (stereo unspecified),12,-2,-17,3,-2,0,x,
NS(=O)(=O)c1ccc(CCNC(=O)C2CCN(S(=O)(=O)c3ccc(Br)s3)CC2)cc1,9,-1,10,2,-27,-1,x,
CN(C)CC1CCC/C(=C/c2ccc(Cl)cc2)C1=O (stereo unspecified),x,-2,x,x,-8,0,x,
Cc1ccc(Nc2cnn(C34CC5CC(CC(CC(=O)O)(C5)C3)C4)c(=O)c2Cl)c(Cl)c1,12,-1,10,6,-1,0,x,
COc1ccc(CNC(=O)[C@@H]2CC=C[C@@H]3CCN(C4CCCCC4)C(=O)[C@@H]32)cc1,20,1,23,3,6,0,x,
C=CCNCCOc1ccc(C(C)(C)c2ccccc2)cc1,4,78*,-3,4,-1,1,-12,MPTP swell DR=15*;MPTP cs DR=>80
COc1cc(CNC2CCCC2)cc(Cl)c1OCc1ccccc1Cl,-2,82*,-1,2,9,2,-11,
CC(C)Cc1csc(NC(=O)c2ccc(F)cc2)c1C(=O)O,18,53*,6,0,-65,0,71*,
CC(C)(C)c1ccccc1NC(=O)c1ccc2c(c1)SC1=NS(=O)(=O)CCN12,-12,1,11,0,-5,0,x,
C/C(=N\NC(=O)c1cccc(Cl)c1)C1C(=O)c2ccccc2C1=O,-71,89*,-25,-1,-119,0,85*,
COc1ccccc1Oc1ccc2c(c1)C(=O)N(c1cccc3ncccc13)C2=O,x,96*,x,x,32,0,112*,
COC(=O)c1ccc(N2CCN(S(=O)(=O)c3ccc(C)cc3)CC2)c([N+](=O)[O-])c1,4,56*,5,4,5,1,65*,
COc1ccc(-c2noc(N3CCCC(C(=O)Nc4ccc(F)cc4F)C3)n2)cc1 (stereo unspecified),-65,-1,-1,3,-127,0,x,
O=C(COC(=O)c1cc(S(=O)(=O)Nc2ccccc2Cl)ccc1O)Nc1nc2ccccc2s1,x,90*,x,x,-20,0,78*,
O=C(CCN1C(=O)/C(=C/c2ccccc2)SC1=S)Nc1ccccn1,3,-2,5,1,-13,2,x,
Cc1ccc(S(=O)(=O)N(C)C)cc1NC(=O)COC(=O)Cc1ccc(Br)cc1,15,-1,0,1,-30,0,x,
O=C(/C=C/C(Cl)(Cl)Cl)Nc1ccc(Cl)cc1,x,96*,x,x,-4,1,102*,
